The text below walks through data of ChEMBL document CHEMBL4033784, “Discovery of 1,5-Diphenylpyrazole-3-Carboxamide Derivatives as Potent, Reversible, and Selective Monoacylglycerol Lipase (MAGL) Inhibitors” (J Med Chem, 2018).

Structures are written as SMILES. Activity calls are given as the source filed them.

Assay [1] relates to Mus musculus. Briefly: Antinociceptive activity in oxaliplatin-induced neuropathic pain 4r5CD-1 albino mouse model assessed as reduction in cold allodynia at 30 mg/kg, po cotreated with oxaliplatin on day 1 to 14 measured on day 7 and 15 by cold plate test. The format is functional, organism-based. The method in brief:
(§1)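 Male CD-1 mice (22–25 g) given oxaliplatin 2.4 mg/kg i.p. in 5% glucose on days 1-2, 5-9, 12-14. Compound suspended in CMC, 30 mg/kg p.o., given on the same schedule. Cold plate held at 4 °C ± 1 °C, 60 s cut-off. Latency to first hind-paw lifting or licking recorded on days 7 and 15, 24 h after the last dose. 10 mice per group over 2 sets, mean ± S.E.M.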

Assay [2] addresses T1, Monoglyceride lipase (Homo sapiens) (UniProt Q99685).
T1 sequence (whole entry): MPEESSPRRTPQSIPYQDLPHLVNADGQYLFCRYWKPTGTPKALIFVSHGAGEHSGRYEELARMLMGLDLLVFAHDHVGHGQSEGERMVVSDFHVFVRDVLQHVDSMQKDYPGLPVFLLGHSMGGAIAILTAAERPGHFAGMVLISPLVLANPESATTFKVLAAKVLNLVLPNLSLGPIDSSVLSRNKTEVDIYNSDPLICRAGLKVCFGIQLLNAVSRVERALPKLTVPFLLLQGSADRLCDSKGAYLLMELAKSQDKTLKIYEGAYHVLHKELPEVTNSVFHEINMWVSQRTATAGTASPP
The note with it: 20 uM.

Assay [3] deals with Mus musculus. The experiment in a line: Effect on 2-AG level in spinal cord of oxaliplatin-induced neuropathic pain 4r5CD-1 albino mouse model at 30 mg/kg, po measured at 1 hr post last dose on day 15 by LC-MS/MS analysis. The format is functional, organism-based. The method in brief: (§2)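 Mice received oxaliplatin 2.4 mg/kg i.p. plus compound 30 mg/kg p.o. or vehicle for 14 days. On day 15 they were decapitated 1 h after the last dose. Brain and spinal cord were washed in PBS and snap-frozen. 2-AG was quantified by LC-MS/MS.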

For assay [4], the target named is Cannabinoid receptor 2 (Homo sapiens) (UniProt P34972). Briefly: Displacement of [3H]CP55,940 from human CB2 receptor expressed in CHOK1 cell membranes at 10 uM after 90 mins relative to control. The method in brief:
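Membranes expressing hCB1 or hCB2 were incubated in 50 mM Tris-HCl, 2.5 mM EDTA, 5 mM MgCl2 with fatty-acid-free BSA, pH 7.4. Incubation with compound and 0.5 nM [3H]CP55,940 for 90 min at 30 °C. Nonspecific binding defined with 10 µM […]. Samples were filtered on GF/B, washed twelve times with ice-cold buffer, and radioactivity counted.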

For assay [5], the system named is Mus musculus. Briefly: Antinociceptive activity in oxaliplatin-induced 4r5CD-1 albino mouse assessed as […] pain relief at 30 mg/kg, po cotreated with oxaliplatin on day 1 to 14 measured up to 24 hrs post last on day 15 by cold plate test. It counts as functional, organism-based. A digest of the protocol:
as §1

For assay [6], the target named is T1, Monoglyceride lipase (Homo sapiens). As to conditions: 20 uM. This is another data set of the same source.
Assay [7] concerns Mus musculus. The experiment in a line: Effect on 2-AG level in brain of oxaliplatin-induced neuropathic pain 4r5CD-1 albino mouse model at 30 mg/kg, po measured at 1 hr post last dose on day 15 by LC-MS/MS analysis. The format is functional, organism-based. The method in brief:
as §2

Assay [8] deals with Mus musculus. The experiment in a line: Antinociceptive activity in po dosed oxaliplatin-induced neuropathic pain 4r5CD-1 albino mouse model assessed as pain relief treated on day 15 post oxaliplatin treatment by cold plate test. It counts as functional, organism-based. A digest of the protocol: (§3)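 Male CD-1 mice (22–25 g) received oxaliplatin 2.4 mg/kg i.p. in 5% glucose on days 1-2, 5-9, 12-14. On day 15 a single p.o. dose (10 or 30 mg/kg) suspended in CMC was given. Cold plate at 4 °C ± 1 °C, 60 s cut-off, latency to first paw lick or lift timed after dosing. 10 mice per group over 2 sets, mean ± S.E.M., one-way ANOVA with Bonferroni.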

Assay [9] addresses T2, Fatty-acid amide hydrolase 1 (Homo sapiens) (UniProt O00519).
T2 sequence (whole entry): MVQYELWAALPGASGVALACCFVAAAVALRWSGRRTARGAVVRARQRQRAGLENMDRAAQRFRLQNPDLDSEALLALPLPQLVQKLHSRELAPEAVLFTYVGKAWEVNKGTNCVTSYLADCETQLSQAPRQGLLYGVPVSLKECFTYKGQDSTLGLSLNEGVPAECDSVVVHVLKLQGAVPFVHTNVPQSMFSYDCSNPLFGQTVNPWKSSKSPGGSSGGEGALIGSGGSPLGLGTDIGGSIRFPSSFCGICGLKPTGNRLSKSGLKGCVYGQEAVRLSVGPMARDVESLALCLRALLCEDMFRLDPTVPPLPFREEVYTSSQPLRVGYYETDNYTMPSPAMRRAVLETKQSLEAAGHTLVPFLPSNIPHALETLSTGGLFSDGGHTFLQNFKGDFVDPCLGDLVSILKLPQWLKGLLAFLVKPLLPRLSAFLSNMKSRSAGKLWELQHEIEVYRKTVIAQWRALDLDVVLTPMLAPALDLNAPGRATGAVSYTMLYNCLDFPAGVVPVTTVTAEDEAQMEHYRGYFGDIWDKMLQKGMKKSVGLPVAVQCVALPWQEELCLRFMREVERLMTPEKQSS
The experiment in a line: Inhibition of recombinant human FAAH using AMC arachidonoylamide as substrate at 10 uM after 30 mins by fluorescence assay relative to control. A digest of the protocol: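 Human recombinant FAAH (0.9 µg/well) in 125 mM Tris pH 9.0 with 1 mM EDTA and 0.1 mg/ml BSA at room temperature. Substrate was AMC arachidonoylamide, final 10 µM. Compound range 200–0.0128 µM. Fluorescence (ex 340/em 460 nm) read after 30 min with no-enzyme blanks subtracted. IC50 from sigmoidal dose-response fit.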

Assay [10] relates to Mus musculus. The experiment in a line: Antinociceptive activity in oxaliplatin-induced neuropathic pain 4r5CD-1 albino mouse model assessed as reduction in licking latency at 10 mg/kg, po treated on day 15 post oxaliplatin treatment measure at 30 mins post dose by cold plate test. The format is functional, organism-based. A digest of the protocol:
as §3

Assay [11] deals with Mus musculus. Briefly: Antinociceptive activity in oxaliplatin-induced neuropathic pain 4r5CD-1 albino mouse model assessed as reduction in licking latency at 30 mg/kg, po treated on day 15 post oxaliplatin treatment measure at 30 to 45 mins post dose by cold plate test. The format is functional, organism-based. A digest of the protocol: as §3

Sequence of Cannabinoid receptor 2 (Homo sapiens) (P34972 whole entry): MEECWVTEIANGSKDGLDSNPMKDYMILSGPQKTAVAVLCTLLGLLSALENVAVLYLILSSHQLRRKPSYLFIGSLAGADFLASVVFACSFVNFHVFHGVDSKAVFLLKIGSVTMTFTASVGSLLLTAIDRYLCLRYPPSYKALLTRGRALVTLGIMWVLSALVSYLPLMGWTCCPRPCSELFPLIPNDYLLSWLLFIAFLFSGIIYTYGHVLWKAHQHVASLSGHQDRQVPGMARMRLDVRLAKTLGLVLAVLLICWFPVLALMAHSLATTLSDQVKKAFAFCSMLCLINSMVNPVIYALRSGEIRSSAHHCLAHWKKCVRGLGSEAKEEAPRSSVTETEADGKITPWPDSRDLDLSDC

Regarding `Cc1cccc(Cn2nc(C(=O)N3CCC(Cc4ccccc4)CC3)cc2-c2ccc(O)cc2)c1`, the result in assay [1], in assay [5], in assay [10] and in assay [11] was Active. The inhibition result in assay [2] and in [6] was “Active” in each case. The result in [3] and in assay [7] was inactive. In addition, the inhibition in assay [4] amounted to 35%; in assay [9] it was 7%. Also, in assay [8], the Activity entry is “Dose-dependent effect”.
